ChEMBL document CHEMBL5712078, “BRD9 Inhibition, Alone or in Combination with Cytostatic Compounds as a Therapeutic Approach in Rhabdoid Tumors” (Int J Mol Sci, 2017)

Columns and labels:
[1] = system: G-401; assay: Induction of apoptosis in human G-401 cells assessed as necrotic cells incubated for 72 hrs by flow cytometry analysis; assay type: functional, cell-based; conditions: dose 5-20 µM
In short: (§1)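 Annexin V/PI flow assay. G401 at 10,000 cells/mL and BT12 or Chla266 at 30,000 cells/mL were seeded in 12-well plates. Next day medium was replaced with medium holding I-BRD9 or BI-9564 at 0, 5, 10 or 20 µM final for 72 h. Cells were washed in PBS, stained with FITC-Annexin V and propidium iodide for 15 min in the dark at room temperature, then read by flow cytometry. Percentage of dead cells, n ≥3, mean ± SD, one-way ANOVA versus control.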

[2] = system: CHLA-266; assay: Induction of cell cycle arrest in human CHLA-266 cells assessed as accumulation of cells at G1 phase at 20 uM incubated for 72 hrs by flow cytometry analysis (reference value: 74.2+/-3.6%); assay type: functional
In short: (§2)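 Cell cycle. Seeding and 72 h treatment as for the apoptosis assay, with I-BRD9 or BI-9564 at 0, 5, 10 or 20 µM final. A 100 µL cell suspension was stained with DAPI and read by flow cytometry. Percentage of cells in G1, n ≥3, mean ± SD, one-way ANOVA versus control.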

[3] = Anti-proliferative activity against human KD cells assessed as cell viability incubated for 144 hrs by MTT assay; assay type: functional, cell-based
In short: (§3)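 MTT proliferation assay. Cells were seeded at 3000 (BT16, KD, G401) or 5000 (BT12, Chla266) cells per well and drug was added after 24 h, final 0.001–100 µM. Read at 72 or 144 h; 144 h wells got fresh medium and drug on day 3. MTT for 3 h, formazan dissolved in isopropanol/0.04 N HCl, absorbance at 570/630 nm. Technical triplicates, ≥3 independent runs, IC50 derived.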

[4] = system: BT-12; assay: Anti-proliferative activity against human BT-12 cells assessed as inhibition cell growth incubated for 72 hrs in presence of carboplatin by MTT-based Chou-Talalay method; assay type: functional; conditions: BT-12, 72 h
In short: (§4)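 Combination MTT assay. I-BRD9 and carboplatin, doxorubicin or vincristine were given together at a fixed 10:1 ratio, with cytostatics 0.0001–10 µM final, added 24 h after seeding. MTT read-out at 570/630 nm after 3 h formazan solubilisation. Combination index from the Chou–Talalay median-effect method: CI <1 synergism, CI >1 antagonism. n ≥3.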

[5] = system: G-401; assay: Induction of apoptosis in human G-401 cells assessed as necrotic cells at 10 uM incubated for 72 hrs by flow cytometry analysis (Rvb= 5.7+/-1.9 %); assay type: functional; in short: as §1
[6] = system: G-401; assay: Induction of cell cycle arrest in human G-401 cells assessed as accumulation of cells at G1 phase at 5 uM incubated for 72 hrs by flow cytometry analysis (reference value: 46.7+/-1.9%); assay type: functional
In short: (§5)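 72 h DAPI flow-cytometry cell-cycle assay. Chla266 in IMDM/20% FBS seeded at 30,000 cells/mL; G401 in DMEM/10% FBS at 10,000 cells/mL; 1 mL/well, 37 °C, 5% CO2. Next day the medium was replaced with inhibitor at final 0, 5, 10 or 20 µM. Cells were harvested, PBS-washed, and the G1 percentage was read. n ≥ 3, mean ± SD, one-way ANOVA vs control.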

[7] = system: BT-12; assay: Synergistic cytotoxicity against human BT-12 cells assessed as combination index incubated for 72 hrs in presence of doxorubicin by MTT-based Chou-Talalay method; assay type: functional
In short: (§6)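 MTT combination assay. BT12 in IMDM/20% FBS at 5000 cells/well; G401 in DMEM/10% FBS. Drugs added 24 h after seeding, with I-BRD9 and cytostatic at a fixed 10:1 ratio (final ranges 0.001–100 µM and 0.0001–10 µM). After 72 h: MTT for 3 h, dissolved in isopropanol/0.04 N HCl, read at 570/630 nm. Technical triplicates, ≥3 independent runs; combination index by Chou–Talalay median-effect analysis.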

[8] = system: G-401; assay: Induction of apoptosis in human G-401 cells assessed as necrotic cells at 20 uM incubated for 72 hrs by flow cytometry analysis (Rvb= 5.7+/-1.9 %); assay type: functional; in short: as §1
[9] = system: G-401; assay: Synergistic cytotoxicity against human G-401 cells assessed as combination index incubated for 72 hrs in presence of vincristine by MTT-based Chou-Talalay method; assay type: functional; in short: as §6
[10] = system: BT-12; assay: Anti-proliferative activity against human BT-12 cells assessed as cell viability incubated for 144 hrs by MTT assay; assay type: functional, cell-based; conditions: BT-12, 144 h; in short: as §3
[11] = system: G-401; assay: Induction of cell cycle arrest in human G-401 cells assessed as accumulation of cells at G1 phase at 10 uM incubated for 72 hrs by flow cytometry analysis (Rvb =46.7+/-1.9 %); assay type: functional; in short: as §5
[12] = system: G-401; assay: Anti-proliferative activity against human G-401 cells assessed as inhibition cell growth incubated for 72 hrs in presence of doxorubicin by MTT-based Chou-Talalay method; assay type: functional; conditions: G-401, 72 h; in short: as §4
[13] = system: G-401; assay: Synergistic cytotoxicity against human G-401 cells assessed as combination index incubated for 72 hrs in presence of carboplatin by MTT-based Chou-Talalay method; assay type: functional; in short: as §6
[14] = system: G-401; assay: Anti-proliferative activity against human G-401 cells assessed as inhibition cell growth incubated for 72 hrs in presence of carboplatin by MTT-based Chou-Talalay method; assay type: functional; conditions: G-401, 72 h; in short: as §4
[15] = system: BT-12; assay: Induction of cell cycle arrest in human BT-12 cells assessed as accumulation of cells at G1 phase at 10 uM incubated for 72 hrs by flow cytometry analysis (reference value: 69+/-1.9%); assay type: functional; in short: as §2
[16] = system: G-401; assay: Anti-proliferative activity against human G-401 cells assessed as cell viability incubated for 144 hrs by MTT assay; assay type: functional, cell-based; conditions: G-401, 144 h; in short: as §3
[17] = system: CHLA-266; assay: Anti-proliferative activity against human CHLA-266 cells assessed as cell viability incubated for 72 hrs by MTT assay; assay type: functional, cell-based; conditions: CHLA-266, 72 h; in short: as §3
[18] = system: G-401; assay: Synergistic cytotoxicity against human G-401 cells assessed as combination index incubated for 72 hrs in presence of doxorubicin by MTT-based Chou-Talalay method; assay type: functional; in short: as §6
[19] = system: BT-12; assay: Induction of apoptosis in human BT-12 cells assessed as necrotic cells at 5 uM incubated for 72 hrs by flow cytometry analysis (reference value: 9.1+/-2.8 %); assay type: functional; in short: as §1
[20] = system: CHLA-266; assay: Induction of cell cycle arrest in human CHLA-266 cells assessed as accumulation of cells at G1 phase incubated for 72 hrs by flow cytometry analysis; assay type: functional, cell-based; conditions: dose 5-20 µM; in short: as §5
[21] = system: G-401; assay: Induction of cell cycle arrest in human G-401 cells assessed as accumulation of cells at G1 phase at 20 uM incubated for 72 hrs by flow cytometry analysis (reference value: 46.7+/-1.9 %); assay type: functional; in short: as §5
[22] = system: CHLA-266; assay: Induction of apoptosis in human CHLA-266 cells assessed as necrotic cells at 20 uM incubated for 72 hrs by flow cytometry analysis (Rvb= 5.0+/-0.3 %)
[23] = system: BT-12; assay: Induction of cell cycle arrest in human BT-12 cells assessed as accumulation of cells at G1 phase at 5 uM incubated for 72 hrs by flow cytometry analysis (Rvb =69+/-1.9%); assay type: functional; in short: as §2
[24] = system: BT-12; assay: Anti-proliferative activity against human BT-12 cells assessed as inhibition cell growth incubated for 72 hrs in presence of vincristine by MTT-based Chou-Talalay method; assay type: functional; conditions: BT-12, 72 h; in short: as §4

SMILES: CCn1cc(-c2cccc(C(F)(F)F)c2)c2sc(C(=N)NC3CCS(=O)(=O)CC3)cc2c1=O
- Activity [1]: Dose-Dependent Effect
- Activity [2]: 89.3%
- IC50 [3]: 7.1 µM
- IC50 [4]: 40.9 µM
- Activity [5]: 18.8%
- Activity [6]: 53%
- CI [7]: 0.42
- Activity [8]: 70.8%
- CI [9]: 9
- IC50 [10]: 8.2 µM
- Activity [11]: 67.1%
- IC50 [12]: 0.096 µM
- CI [13]: 0.37
- IC50 [14]: 9.1 µM
- Activity [15]: 80.1%
- IC50 [16]: 6.1 µM
- IC50 [17]: 13.3 µM
- CI [18]: 1.2
- Activity [19]: 19.9%
- Activity [20]: Dose-Dependent Effect
- Activity [21]: 78.1%
- Activity [22]: 25%
- Activity [23]: 75%
- IC50 [24]: 16.7 µM
